Laboratory results as given in ChEMBL document CHEMBL1828601, “Small molecule peptidomimetic inhibitors of importin α/β mediated nuclear transport” (Bioorg Med Chem, 2010).
Activity calls are given as the source filed them. No rule for the calls is given here.

Experiments:
FGM [1] = assay: Inhibition of importin alpha/beta-mediated nuclear transportation of Alexa555-BSA-NLS in human FGM cell nucleus at 500 uM after 30 mins by fluorescence microscopy; assay type: cell-based
FGM [2] = assay: Inhibition of importin alpha/beta-mediated nuclear transportation of Alexa555-GST-M9 in human FGM cell nucleus at 500 uM after 30 mins by fluorescence microscopy; assay type: cell-based
Outline: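 Transportin-dependent import measured the same way in permeabilized FGM cells, with 0.5 μM Alexa555-GST-M9 cargo in place of BSA-NLS. Conditions: 3 mg/ml HeLa cytosol, ATP-regenerating system, 0.2 mM GTP, 1% DMSO, 30 min at 30°C. Positive control was 1 mg/ml WGA. Nuclear cargo fluorescence quantified per nucleus by automated imaging.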

[3] = Inhibition of importin alpha/beta-mediated nuclear transportation of Alexa555-BSA-NLS in human FGM cell nucleus after 30 mins by fluorescence microscopy; assay type: cell-based
[4] = Inhibition of importin-beta binding to immobilized GST-IBB domain of importin alpha at 50 uM by surface plasmon resonance assay
[5] = Inhibition of importin-beta binding to immobilized GST-RanQLGTP at 50 uM by surface plasmon resonance assay
[6] = Inhibition of importin-beta binding to immobilized GST-FG domain of Nup153 at 50 uM by surface plasmon resonance assay
FGM [7] = assay: Selectivity ratio of IC50 for importin alpha/beta-mediated nuclear transportation of Alexa555-BSA-NLS to IC50 for importin alpha/beta-mediated nuclear transportation of Alexa555-GST-M9 in human FGM cell nucleus; assay type: cell-based

Structure (SMILES) | inhibition (FGM [1]) | inhibition (FGM [2]) | other results
N[C@@H](Cc1ccc(O)cc1)C(=O)N1C[C@@H](C(=O)NCCc2c[nH]cn2)[C@H](C(=O)NCCc2c[nH]c3ccccc23)C1 | Active | Active | 
N[C@@H](CCc1ccccc1)C(=O)Nc1ccc(C(=O)N[C@@H](CCc2ccccc2)C(=O)O)cc1OCc1ccc(Cl)cc1 | Active | Active | 
NCCCCNC(=O)[C@@H]1CN(C(=O)[C@@H](N)Cc2cnc[nH]2)C[C@H]1C(=O)NCCc1ccc2ccccc2c1 | inactive | inactive | 
C[C@H](N)C(=O)Nc1ccc(C(=O)N[C@@H](CCc2ccccc2)C(=O)O)cc1OCc1ccc(Cl)cc1 | Active | Active | 
CC[C@@H](C)[C@H](N)C(=O)Nc1ccc(C(=O)N[C@@H](CCc2ccccc2)C(=O)O)cc1OCc1ccc(Cl)cc1 | Active | Active | 
NCC(=O)Nc1ccc(C(=O)N[C@@H](CCc2ccccc2)C(=O)O)cc1OCc1ccc(Cl)cc1 | inactive | inactive | 
CC[C@H](C)[C@H](N)C(=O)Nc1ccc(C(=O)N[C@@H](CCc2ccccc2)C(=O)O)cc1OCc1ccccc1 | Active |  | IC50 [3]: 106000 nM; Kd [4]: 42 nM; Kd [5]: 61 nM; Kd [6]: 16 nM; Ratio IC50 (FGM [7]): > 15
N[C@@H](CO)C(=O)N1C[C@@H](C(=O)NCCc2c[nH]cn2)[C@H](C(=O)NCCc2c[nH]c3ccccc23)C1 | inactive | inactive | 
CSCC[C@H](N)C(=O)Nc1ccc(C(=O)N[C@@H](CCc2ccccc2)C(=O)O)cc1OCc1ccc(Cl)cc1 | Active | Active | 
C[C@@H](O)[C@H](N)C(=O)N1C[C@@H](C(=O)NCCc2c[nH]cn2)[C@H](C(=O)NCCc2c[nH]c3ccccc23)C1 | inactive | inactive | 
CC[C@H](C)[C@H](NC(=O)c1ccc(NC(=O)[C@@H](N)CCc2ccccc2)c(OCc2c[nH]cn2)c1)C(=O)O | Active | Active | 
NCCCCNC(=O)[C@@H]1CN(C(=O)[C@@H](N)Cc2ccc(Cl)cc2)C[C@H]1C(=O)NCCc1ccc2ccccc2c1 | inactive | inactive | 
CC(C)C[C@H](N)C(=O)Nc1ccc(C(=O)N[C@@H](CCc2ccccc2)C(=O)O)cc1OCc1ccc(Cl)cc1 | Active | Active | 
CC[C@H](C)[C@H](NC(=O)c1ccc(NC(=O)[C@@H](N)Cc2ccc(O)cc2)c(OCc2c[nH]cn2)c1)C(=O)O | inactive | inactive | 
NCCCC[C@H](N)C(=O)Nc1ccc(C(=O)N[C@@H](CCc2ccccc2)C(=O)O)cc1OCc1ccc(Cl)cc1 | inactive | inactive | 
NCCCCNC(=O)[C@@H]1CN(C(=O)[C@@H](N)Cc2ccc(O)cc2)C[C@H]1C(=O)NCCc1ccc2ccccc2c1 | inactive | inactive | 
COc1ccc(C[C@H](N)C(=O)Nc2ccc(C(=O)N[C@@H](CCc3ccccc3)C(=O)O)cc2OCc2ccc(Cl)cc2)cc1 | inactive | inactive | 
N[C@@H](Cc1ccc(O)cc1)C(=O)Nc1ccc(C(=O)N[C@@H](CCc2ccccc2)C(=O)O)cc1OCc1ccc(Cl)cc1 | Active | Active | 
NC(=O)C[C@H](N)C(=O)Nc1ccc(C(=O)N[C@@H](CCc2ccccc2)C(=O)O)cc1OCc1ccc(Cl)cc1 | Active | Active | 
CC[C@@H](C)[C@H](NC(=O)c1ccc(NC(=O)[C@@H](N)[C@@H](C)O)c(OCc2c[nH]cn2)c1)C(=O)O | inactive | inactive | 
N[C@@H](CC(=O)O)C(=O)N1C[C@@H](C(=O)NCCc2c[nH]cn2)[C@H](C(=O)NCCc2c[nH]c3ccccc23)C1 | inactive | inactive | 
CC[C@H](C)[C@H](NC(=O)c1ccc(NC(=O)[C@@H](N)Cc2ccc(Cl)cc2)c(OCc2c[nH]cn2)c1)C(=O)O | inactive | inactive | 
CC[C@H](C)[C@H](NC(=O)c1ccc(NC(=O)[C@@H](N)CCSC)c(OCc2c[nH]cn2)c1)C(=O)O | inactive | inactive | 
